Assay results from different studies.
Each line is one published result; the experiments were not run side by side.

With `CC(C)(C)OC(=O)NNc1nc2nonc2nc1Nc1ccccc1F` the half-life was 0.25 to 0.45 h (male C57BL/6 mouse; plasma; oral; 10 mg/kg).
`CCOc1ccc(N(C)S(=O)(=O)c2cc(Cl)sc2C(=O)Nc2cc(Cl)cc(C(=O)O)c2)cc1OC` gave a half-life of 0.558 h (male C57BL/6 mouse; brain; intraperitoneal; 10 mg/kg).
For `CCN1CCN(Cc2ccc(NC(=O)c3ccc(C)c(NC(=O)c4cncc(-c5cccs5)c4)c3)cc2C(F)(F)F)CC1`, the half-life was 2.71 h (mouse; plasma; intraperitoneal; 30 mg/kg; single dose).
`C=CS(=O)(=O)c1ccc(Nc2nc(OCC3CCCCC3)c3nc[nH]c3n2)cc1` gave a half-life of 5.27 h (male BALB/c mouse; plasma; intravenous; 20 mg/kg; single dose).
`CC1=NN(/C(=N/c2nnc(C)s2)Nc2ccc(C)c(C)c2)C(c2cc(F)c(F)c(F)c2)S1` (stereo not shown) has a half-life of 1.56 h (male CD-1 mouse; plasma; intravenous; 1 mg/kg).
`CCOC(=O)c1cc(Cl)cc(NC(=O)c2sc(Cl)cc2S(=O)(=O)N(C)c2ccc(OCC)c(OC)c2)c1` gave a half-life of 2.14 h (male C57BL/6 mouse; brain; intraperitoneal; 10 mg/kg).
`Nc1ncn([C@H]2C[C@H](O)[C@@H](CO)O2)c(=O)n1` gave a half-life of 0.77 h (female C57BL/6 mouse; plasma; intravenous; 0.4 mg/kg).
`CC(C(=O)Nc1c(F)cccc1F)N1CCN(c2ccccc2)CC1` (stereo not shown) has a half-life of ~0.55 h (female C57BL/6 mouse; plasma; intraperitoneal; 10 mg/kg).
With `O=C1CCC(N2Cc3cc(NC(=O)c4cccc(F)c4)ccc3C2=O)C(=O)N1` (stereo not shown) the half-life was 1.2 h (female CD-1 mouse; plasma; intravenous; 3 mg/kg).
`O=C1CC[C@H](N2Cc3c(ccc4c3OCC43CCN(C[C@@H]4CCC5(CCN(c6ccc([C@@H]7c8ccc(O)cc8CC[C@@H]7c7ccccc7)cc6)CC5)OC4)CC3)C2=O)C(=O)N1` has a half-life of ~13 h (mouse; plasma; oral; 3 mg/kg).
`COc1cc(C(=O)OCCCN2CCCN(CCCOC(=O)c3cc(OC)c(OC)c(OC)c3)CC2)cc(OC)c1OC` gave a half-life of 0.83 h (male CD-1 mouse; plasma; subcutaneous).
The half-life of `CC(=O)O[C@@]12CO[C@@H]1C[C@H](O)[C@@]1(C)C(=O)[C@H](O)C3=C(C)[C@@H](OC(=O)[C@H](O)[C@@H](NC(=O)OC(C)(C)C)c4ccccc4)C[C@@](O)([C@@H](OC(=O)c4ccccc4)[C@H]21)C3(C)C` is reported as 2.7 h (male Kunming mouse; liver; oral; 20 mg/kg).
With `CN1CCN(C(=O)[C@H](CCCN[C@@H]2C[C@H]2c2ccc(F)cc2)NC(=O)c2ccc(-n3ccnn3)cc2)CC1` the half-life was 5.66 h (CD-1 mouse; plasma; intravenous; 3 mg/kg).
